Measurements: ChEMBL document CHEMBL1130032, “Preparation and anti-HIV activity of N-3-substituted thymidine nucleoside analogs” (J Med Chem, 1997)

How the values were obtained:
CEM-c113 [1] = assay: Concentration required to reduce by 50% the viability of noninfected treated CEM-CL13 cells; assay type: functional; conditions: Homo sapiens
Method in brief: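 CEM-c113 cells, 1×10^4 per well, exposed to 10-fold dilutions of compound without virus; 7 days at 37 °C, 5% CO2; MTT viability read-out; CC50 = concentration reducing viability by 50% relative to uninfected untreated controls; triplicate wells, mean of at least two experiments.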

[2] = test system: Human immunodeficiency virus 1; assay: Inhibition of HIV-1 LA1 cytopathic effects on CEM-CL13 cells in vitro.; assay type: functional, organism-based; conditions: Human immunodeficiency virus 1, CEM-CL13
Method in brief: (§1)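 CEM-c113 cells (1×10^4/well) preincubated 1 h with 10-fold compound dilutions, then infected with HIV-1 LAI; cultured 7 days at 37 °C, 5% CO2; cytopathic effect scored by MTT viability versus infected untreated cells; EC50 = 50% reduction of CPE; triplicate, mean of ≥2 experiments.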

[3] = Ratio of CC50 in CEM-CL13 cells to EC50 in HIV-1 LA1 infected CEM-CL13 cells.; assay type: functional
Method in brief: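 Selectivity index computed as CC50 (MTT viability of uninfected treated CEM-c113 cells) divided by EC50 (MTT protection of HIV-1 LAI-infected CEM-c113 cells), both from 7-day cultures at 37 °C exposed to 10-fold compound dilutions.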

CEM-c113 [4] = assay: Concentration that reduces by 50% the HIV induced cytopathic effect on CEM-CL13 cells by MTT viability assay; NA = Not active; assay type: functional, cell-based, Homo sapiens; method in brief: as §1

Cc1cn(C2CC(n3c(=O)c(C)cn(C4CC(N=[N+]=[N-])C(CO)O4)c3=O)C(CO)O2)c(=O)[nH]c1=O (stereo not given)
CC50 (CEM-c113 [1]): 66 µM | EC50 [2]: 2.2 µM | Ratio [3]: 30

COCCOCn1c(=O)c(C)cn(C2CC(N=[N+]=[N-])C(CO)O2)c1=O (stereo not given)
CC50 (CEM-c113 [1]): 281 µM | EC50 [2]: 5.6 µM | Ratio [3]: 50

Cc1cn(C2CC(N=[N+]=[N-])C(CO)O2)c(=O)n(CCn2c(=O)c(C)cn(C3CC(N=[N+]=[N-])C(CO)O3)c2=O)c1=O (stereo not given)
CC50 (CEM-c113 [1]): 36 µM | EC50 [2]: 0.7 µM | Ratio [3]: 51

Cc1cn(C2CC(N=[N+]=[N-])C(CO)O2)c(=O)n(CCN2C(=O)c3ccccc3C2=O)c1=O (stereo not given)
CC50 (CEM-c113 [1]): 227 µM | EC50 [2]: 110 µM | Ratio [3]: 2

COc1nc(=O)n(CCn2c(=O)c(C)cn(C3CC(N=[N+]=[N-])C(CO)O3)c2=O)cc1C (stereo not given)
CC50 (CEM-c113 [1]): 29 µM | EC50 (CEM-c113 [4]): Not Active

Cc1cn(C2CC(N=[N+]=[N-])C(CO)O2)c(=O)n(CCO)c1=O (stereo not given)
CC50 (CEM-c113 [1]): 161 µM | EC50 [2]: 0.3 µM | Ratio [3]: 537

C=CCn1c(=O)c(C)cn(C2CC(N=[N+]=[N-])C(CO)O2)c1=O (stereo not given)
CC50 (CEM-c113 [1]): 350 µM | EC50 [2]: 32 µM | Ratio [3]: 11

Cc1cn(C2CC(N=[N+]=[N-])C(CO)O2)c(=O)n(CC2CO2)c1=O (stereo not given)
CC50 (CEM-c113 [1]): > 62 µM | EC50 [2]: 6.8 µM | Ratio [3]: 9

Cc1cn(C2CC(N=[N+]=[N-])C(CO)O2)c(=O)n(N)c1=O (stereo not given)
CC50 (CEM-c113 [1]): 450 µM | EC50 [2]: 0.045 µM | Ratio [3]: 10000

Cc1cn(C2CC(N=[N+]=[N-])C(CO)O2)c(=O)n(CCCO)c1=O (stereo not given)
CC50 (CEM-c113 [1]): 154 µM | EC50 [2]: 0.15 µM | Ratio [3]: 1027

Cc1cn(C2CC(N=[N+]=[N-])C(CO)O2)c(=O)n(C)c1=O (stereo not given)
CC50 (CEM-c113 [1]): 355 µM | EC50 [2]: 0.94 µM | Ratio [3]: 380

Cc1cn(C2CC(N=[N+]=[N-])C(CO)O2)c(=O)n(CC2COC(C)(C)O2)c1=O (stereo not given)
CC50 (CEM-c113 [1]): > 131 µM | EC50 [2]: 1.3 µM | Ratio [3]: 100

Cc1cn(C2CC(N=[N+]=[N-])C(CO)O2)c(=O)n(CC2CC(CO)=NO2)c1=O (stereo not given)
CC50 (CEM-c113 [1]): 26 µM | EC50 [2]: 0.5 µM | Ratio [3]: 52

CCOC(=O)Cn1c(=O)c(C)cn(C2CC(N=[N+]=[N-])C(CO)O2)c1=O (stereo not given)
CC50 (CEM-c113 [1]): 283 µM | EC50 [2]: 1.47 µM | Ratio [3]: 193

Cc1cn(CCn2c(=O)c(C)cn(C3CC(N=[N+]=[N-])C(CO)O3)c2=O)c(=O)[nH]c1=O (stereo not given)
CC50 (CEM-c113 [1]): > 29 µM | EC50 [2]: 0.48 µM | Ratio [3]: 60

Cc1cn(C2CC(N=[N+]=[N-])C(CO)O2)c(=O)n(CCBr)c1=O (stereo not given)
CC50 (CEM-c113 [1]): 53 µM | EC50 [2]: 2.67 µM | Ratio [3]: 20

CCOC(Cn1c(=O)c(C)cn(C2CC(N=[N+]=[N-])C(CO)O2)c1=O)OCC (stereo not given)
CC50 (CEM-c113 [1]): 130 µM | EC50 [2]: 5 µM | Ratio [3]: 26

CCOP(=O)(Cn1c(=O)c(C)cn(C2CC(N=[N+]=[N-])C(CO)O2)c1=O)OCC (stereo not given)
CC50 (CEM-c113 [1]): 240 µM | EC50 [2]: 0.071 µM | Ratio [3]: 3380

Cc1cn(C2CC(N=[N+]=[N-])C(CO)O2)c(=O)n(Cc2ccoc2)c1=O (stereo not given)
CC50 (CEM-c113 [1]): > 288 µM | EC50 [2]: 143 µM | Ratio [3]: 2

CCCCCn1c(=O)c(C)cn(C2CC(N=[N+]=[N-])C(CO)O2)c1=O (stereo not given)
CC50 (CEM-c113 [1]): > 60 µM | EC50 [2]: 0.89 µM | Ratio [3]: >67

Cc1cn(C2CC(N=[N+]=[N-])C(CO)O2)c(=O)n(Cc2ccccc2)c1=O (stereo not given)
CC50 (CEM-c113 [1]): 28 µM | EC50 (CEM-c113 [4]): Not Active

Cc1cn(C2CC(N=[N+]=[N-])C(CO)O2)c(=O)n(CCCCCCO)c1=O (stereo not given)
CC50 (CEM-c113 [1]): 64 µM | EC50 [2]: 0.082 µM | Ratio [3]: 780

Cc1cn(C2CC(N=[N+]=[N-])C(CO)O2)c(=O)n(CCN=[N+]=[N-])c1=O (stereo not given)
CC50 (CEM-c113 [1]): 60 µM | EC50 [2]: 0.26 µM | Ratio [3]: 230

Cc1cn([C@H]2C[C@H](N=[N+]=[N-])[C@@H](CO)O2)c(=O)[nH]c1=O [ZIDOVUDINE]
CC50 (CEM-c113 [1]): > 5 µM | EC50 [2]: 0.003 µM | Ratio [3]: 1667
